Assay results from ChEMBL document CHEMBL1140706, “A Novel iron-chelating derivative of the neuroprotective peptide NAPVSIPQ shows superior antioxidant and antineurodegenerative capabilities” (J Med Chem, 2008).
The source made the active and inactive calls. No cut-off for these calls is given here.

Assays:
[1] = Iron chelating activity by ferrozine method; type: functional
Procedure, shortened: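 Competition with ferrozine for Fe(II) in 5% ammonium acetate buffer, pH 6.9. Compound (100–600 µM, duplicate) preincubated 30 min with 15 µM FeSO4, then 60 µM ferrozine added for 1 h at ambient temperature. Absorbance read at 562 nm with blank subtracted. Chelating effect % = [1 − sample/control] × 100. n = 3 in duplicate.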

Brain [2] = assay: Inhibition of iron/ascorbate-induced lipid peroxidation in Sprague-Dawley rat brain mitochondrial membrane homogenate at 100 uM; type: functional, tissue-based
Procedure, shortened: (§1)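 Crude mitochondrial fraction from brains of male Sprague-Dawley rats (250–300 g). Assay in 25 mM Tris-HCl pH 7.5 with 25 µM ascorbate, 40 µg protein, 1.5 µM FeSO4 and compound (10–750 µM). Shaken 2 h at ambient temperature, then TCA stop and TBA at 95 °C for 30 min. Read at 532 nm, blank subtracted, percent of control. n = 3 in duplicate.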

[3] = Effect on iron-induced hydroxyl radical generation assessed as increase in PBN-OH radical spin adduct concentration at 600 uM; type: functional
Procedure, shortened: (§2)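 Fenton system of 100 µM FeSO4, 200 µM H2O2 and 35 mM PBN spin trap. Compound added 2 min before H2O2. EPR spectrum recorded at room temperature in a quartz flat cell. PBN-OH spin adduct level estimated from peak intensity of the middle field doublet and expressed as percent of control. Mean ± SEM, n = 3.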

Brain [4] = assay: Inhibition of iron/ascorbate-induced lipid peroxidation in Sprague-Dawley rat brain mitochondrial membrane homogenate; type: functional, tissue-based; procedure, shortened: as §1
[5] = Effect on iron-induced hydroxyl radical generation assessed as reduction in EPR signals relative to control; type: functional; parameters: scale not given: the % may be the effect or the level left; procedure, shortened: as §2
[6] = Effect on iron-induced hydroxyl radical generation assessed as reduction in EPR signals at 300 uM relative to control; type: functional; parameters: scale not given: the % may be the effect or the level left; procedure, shortened: as §2
[7] = Effect on iron-induced hydroxyl radical generation assessed as reduction in EPR signals; type: functional; procedure, shortened: as §2
SH-SY5Y [8] = assay: Neuroprotective activity against hydrogen persoxide-induced cell death in human SH-SY5Y cells upto 10 uM by MTT assay; type: ADME, cell-based
Procedure, shortened: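 SH-SY5Y cells seeded at 0.5 × 10^4 per well in MEM/F-12 with 10% FCS and allowed to attach for 24 h. Compound added immediately before 80 µM H2O2, then 24 h at 37 °C. MTT for 2 h, then SDS/HCl lysis for 24 h, read at 570/650 nm. Viability expressed as percent of cells not treated with H2O2. n = 7 over two experiments.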

Brain [9] = assay: Inhibition of iron/ascorbate-induced lipid peroxidation in Sprague-Dawley rat brain mitochondrial membrane homogenate at 15 uM; type: functional, tissue-based; procedure, shortened: as §1
SH-SY5Y [10] = assay: Neuroprotective activity against hydrogen persoxide-induced cell death in human SH-SY5Y cells assessed as cell viability at 1 uM by MTT assay relative to control; type: cell-based; conditions: read-out: Activity
Procedure, shortened: (§3)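 SH-SY5Y cells grown in 1:1 Eagle MEM/Ham's F-12 with 10% FCS, 37 °C, 5% CO2; seeded 0.5 × 10^4 cells/well, attached 24 h. Compounds or vehicle added just before 80 µM H2O2. After 24 h at 37 °C, MTT added for 2 h, then SDS/HCl for a further 24 h; absorbance read at 570/650 nm. Viability expressed as percent of cells not treated with H2O2.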

SH-SY5Y [11] = assay: Neuroprotective activity against hydrogen persoxide-induced cell death in human SH-SY5Y cells assessed as cell viability at 10 uM by MTT assay relative to control; type: cell-based; conditions: read-out: Activity; procedure, shortened: as §3

IC50 [1] [µM]	IC50 (Brain [4]) [µM]	IC50 [7] [µM]	Structure (SMILES)	Activity (Brain [2])	Activity [3]	Activity [5] [%]	Activity ([6]; 600 uM, in the assay text read “at 600 uM” for “at 300 uM”) [%]	Activity (SH-SY5Y [8])	Activity (Brain [9])	Activity ([6]; 300 uM) [%]	viability at 1 µM (SH-SY5Y [10]) [%]	viability at 10 µM (SH-SY5Y [11]) [%]
360			CC[C@H](C)[C@H](NC(=O)[C@H](CO)NC(=O)[C@@H](NC(=O)[C@@H]1CCCN1C(=O)[C@H](C)NC(=O)[C@@H](N)CC(=O)NO)C(C)C)C(=O)N1CCC[C@H]1C(=O)N[C@@H](CCC(N)=O)C(=O)O	inactive	inactive							
170	340	150	CC[C@H](C)[C@H](NC(=O)[C@H](CO)NC(=O)[C@@H](NC(=O)[C@@H]1CCCN1C(=O)[C@H](C)NC(=O)[C@@H](N)CC(=O)NO)C(C)C)C(=O)N1CCC[C@H]1C(=O)N[C@@H](CCC(N)=O)C(=O)NO	inactive		28	28	Non-toxic				
360			CC[C@H](C)[C@H](NC(=O)[C@H](CO)NC(=O)[C@@H](NC(=O)[C@@H]1CCCN1C(=O)[C@H](C)NC(=O)[C@@H](N)CC(N)=O)C(C)C)C(=O)N1CCC[C@H]1C(=O)N[C@@H](CCC(N)=O)C(=O)NO	inactive	inactive							

Structure (SMILES)	IC50 [1] [µM]	IC50 (Brain [4]) [µM]	IC50 [7] [µM]	Activity (Brain [2])	Activity [3]	Activity [5] [%]	Activity ([6]; 600 uM, in the assay text read “at 600 uM” for “at 300 uM”) [%]	Activity (SH-SY5Y [8])	Activity (Brain [9])	Activity ([6]; 300 uM) [%]	viability at 1 µM (SH-SY5Y [10]) [%]	viability at 10 µM (SH-SY5Y [11]) [%]
CC(=O)N(O)CCCCCNC(=O)CCC(=O)N(O)CCCCCNC(=O)CCC(=O)N(O)CCCCCN [DEFEROXAMINE]	10								Active	12	76	76
